T cruzi repl = inhibitors of intracellular T. cruzi growth, primary screen, luminescence, NIH3T3 host cells. 1.4% of 300,000 active. T. cruzi beta-gal in NIH3T3, 90 h. inhibition, % (no concentration beside the values);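 active = mean inhibition across valid replicates above about 55%, limit read from the data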;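 note: signal also drops with host cell toxicity which is not excluded here; higher percent means less beta-gal luminescence so fewer parasites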
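System: mouse NIH/3T3 fibroblasts infected with β-gal-expressing T. cruzi Tulahuen C4 / Input: NIH/3T3 cells, 5,000 per well / Buffer or medium: Low-serum DMEM with 2% FBS / Probe or stimulus: 5000 reporter trypomastigotes per well / Schedule: ≥90 h infection period, 3 h prior cell attachment / Measured by: GalScreen luminescence, 60 min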
Mdm2 MdmX PPI = inhibitors of human Mdm2-MdmX association, primary screen, cell-based, luminescence, split luciferase, SaOS-2, uHTS; inhibition, % at 8 µM; SaOS-2 split-luciferase Mdm2/MdmX complementation; AID 485346, 2010; Protein Mdm4 (Homo sapiens) + E3 ubiquitin-protein ligase Mdm2 (Homo sapiens), …; 3% of 330,000 active;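 active = inhibition of at least 50% at 8 µM in the primary screen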
Target sequence (O15151 whole entry, looked up): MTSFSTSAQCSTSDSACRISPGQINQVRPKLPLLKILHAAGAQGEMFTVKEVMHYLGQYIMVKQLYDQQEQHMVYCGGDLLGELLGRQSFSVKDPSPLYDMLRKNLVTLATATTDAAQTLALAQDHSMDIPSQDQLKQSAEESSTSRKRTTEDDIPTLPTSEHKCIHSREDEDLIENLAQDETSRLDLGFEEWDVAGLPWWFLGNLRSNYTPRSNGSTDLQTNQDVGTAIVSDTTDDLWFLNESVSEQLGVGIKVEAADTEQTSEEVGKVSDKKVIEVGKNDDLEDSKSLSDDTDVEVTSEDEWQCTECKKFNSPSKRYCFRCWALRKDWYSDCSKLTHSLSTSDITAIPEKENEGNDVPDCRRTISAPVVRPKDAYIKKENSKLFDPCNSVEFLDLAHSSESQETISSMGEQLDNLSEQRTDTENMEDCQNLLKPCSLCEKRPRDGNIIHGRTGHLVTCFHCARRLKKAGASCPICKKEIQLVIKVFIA
Target sequence (Q00987 whole entry, looked up): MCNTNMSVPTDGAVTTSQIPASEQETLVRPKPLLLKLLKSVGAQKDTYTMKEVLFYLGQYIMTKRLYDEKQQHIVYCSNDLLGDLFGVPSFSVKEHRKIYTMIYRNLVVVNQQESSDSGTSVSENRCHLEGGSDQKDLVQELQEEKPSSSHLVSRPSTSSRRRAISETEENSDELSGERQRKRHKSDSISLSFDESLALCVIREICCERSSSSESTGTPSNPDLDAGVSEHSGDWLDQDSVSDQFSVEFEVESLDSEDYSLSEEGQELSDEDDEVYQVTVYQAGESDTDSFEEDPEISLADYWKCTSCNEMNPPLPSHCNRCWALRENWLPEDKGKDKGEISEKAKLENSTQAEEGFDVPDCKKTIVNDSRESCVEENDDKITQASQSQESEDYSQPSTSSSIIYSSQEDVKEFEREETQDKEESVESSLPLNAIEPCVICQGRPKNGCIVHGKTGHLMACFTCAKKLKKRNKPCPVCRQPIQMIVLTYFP
UPR XBP1 act = activators of adaptive XBP1 UPR arm, primary screen, cell-based, CHO-XBP1 luciferase reporter, luminescence, uHTS. IRE1-XBP1 UPR activation; percent of tunicamycin response, DMSO as zero. activation, % at 20 µM. 0.33% of 330,000 active;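 active = versus positive control, 20 µM dose yields 30% or more activation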
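Material: CHO-XBP1 cells stably carrying IRE1-XBP1-driven luciferase reporter | Medium: F12 with 10% serum | Compound dosing: 20 µM single concentration, DMSO 1% | Incubation: Overnight seeding at 37 °C, 6 h compound treatment at 37 °C | Detection: Steady-Glo luminescence read | Read-out basis: % activation of reporter signal versus tunicamycin and DMSO controls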
CSC inhib = cancer stem cell viability inhibitors, primary screen, luminescence; inhibition, % at 7.5 µM; 1.1% of 300,000 active; cancer stem cell-like cells viability; in the data active = inhibition above about 75%; tested in HMLE shEcad cells
UPR CHOP act = activators of apoptotic CHOP UPR arm, primary screen, cell-based, CHO-CHOP luciferase reporter, luminescence, uHTS; 0.34% of 330,000 active; UPR activation; percent of tunicamycin response over DMSO baseline; activation, % at 10 µM;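 active = at 10 µM dose, activation of 40% or more, normalized to positive control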
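Dosing – one dose, 10 µM in 0.5% DMSO · System – CHO-CHOP cells, stable luciferase reporter of PERK-eIF2a-CHOP signalling · Input – 500 cells/well · Control set – tunicamycin 10 µg/mL final as positive, DMSO-only wells as negative · Timing – 6 h compound treatment, 37 °C · Measure – % activation vs tunicamycin · Technique – luminescence read with Steady-Glo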
Beta cell apopt = inhibitors of cytokine-induced beta cell apoptosis, primary screen, luminescence; INS-1E cytokine-induced death, ATP luminescence, 48 h; percent of positive-control rescue, neutral wells zero; protection from apoptosis, % (concentration not given with the values); 0.8% of 300,000 active; AID 435005, 2010;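 active = Every replicate reaches about 75%, or at least half do and their mean reaches it too, limit read from the data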;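 note: higher means more ATP so stronger rescue from cytokine killing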
Mdm2-MdmX conf = Mdm2-MdmX complex disruptors, retested hits, confirmation, luminescence, single concentration; shares compounds with Mdm2 MdmX PPI; Mdm2-MdmX binding, luminescent assay; inhibition, % at 8 µM; 55% of 10,000 active; AID 489028, 2010; in the data active = inhibition above about 40%
Full FLuc ctr = full-length luciferase signal inhibition, confirmation, counter-screen for Mdm2/MdmX interaction inhibitor project, cell-based, single concentration, SaOS-2; 77% of 6,200 active; SaOS-2 full-length luciferase counterscreen, luminescence; shares compounds with Mdm2 MdmX PPI; inhibition, % at 8 µM; AID 504607, 2011;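 active = mean inhibition at 8 µM reaching about 37%, which flags the compound as non-specific, limit read from the data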;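 note: p53-null SaOS-2 cells with luciferase driven by a doxycycline-inducible promoter; compound on cells about two nights before reading with doxycycline added after day one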
Each line names hits and unclear results; the compound was inactive in the other large screens (follow-up assays come after a bar, where shown). Only some compounds are listed: those with a hit (about 5% of all), similar ones and a draw of the others.

N#CCNC(=O)C1CC(=O)N(CCc2ccc(F)cc2)C1 (stereo not drawn)	none (no result: Beta cell apopt)
CCN1CCN(c2cc(C)c3cc(NC(=O)c4cncc(Br)c4)ccc3n2)CC1	Mdm2 MdmX PPI 66 | Mdm2-MdmX conf inactive
O=C(c1ccccc1)c1cnc[nH]1	none
CC1=CC(C)(C)N(S(=O)(=O)c2ccc(C)cc2)c2cc(C)ccc21	Mdm2 MdmX PPI 54 | Mdm2-MdmX conf 69 | Full FLuc ctr 122
COC(=O)c1cnn(-c2nc(OC)cc(OC)n2)c1C	none
Cc1ccnc(N2C(=O)c3cccc4c([N+](=O)[O-])ccc(c34)C2=O)c1	T cruzi repl 64, Mdm2 MdmX PPI 100, CSC inhib 121 | Mdm2-MdmX conf inactive
CC1CCN(c2ccc(-c3cccc(NC(=O)C(F)(F)F)c3)nn2)CC1	Mdm2 MdmX PPI 73 | Mdm2-MdmX conf 69 | Full FLuc ctr 36
Cc1cccc(OCC(=O)NCC(=O)N/N=C/c2cc(Br)cc(Br)c2O)c1	Mdm2 MdmX PPI 56 | Mdm2-MdmX conf 77 | Full FLuc ctr inactive
CCCCN(CC)CCCNC(=O)c1cn(C)c2ccc(S(=O)(=O)N(C)C3CCCCC3)cc2c1=O	none
COc1cccc(-n2nc(C#N)c(Cl)cc2=O)c1	Mdm2 MdmX PPI 100 (no result: CSC inhib, Beta cell apopt) | Mdm2-MdmX conf 100 | Full FLuc ctr 51
Cc1ccc([N+](=O)[O-])c(NC2OC(CO)C(O)C2O)c1 (stereo not drawn)	none
CCn1c(=O)c(C(=O)NCCCO)c(O)c2ccccc21	Mdm2 MdmX PPI 78.5 | Mdm2-MdmX conf 41.2 | Full FLuc ctr 58.1
CC(C(=O)OCc1nnc(-c2ccccc2)o1)N1C(=O)C2CCCCC2C1=O (stereo not drawn)	none
Cc1oc2cc(O)ccc2c(=O)c1-c1cnn(-c2ccccc2)c1	none (no result: CSC inhib)
CC(=O)Nc1ccc(S(=O)(=O)NCCC(=O)OCc2csc(CC(=O)Nc3ccccc3C)n2)cc1	Mdm2 MdmX PPI 51 (no result: Beta cell apopt) | Mdm2-MdmX conf inactive
CC(CCc1ccc(O)cc1)NCCC(c1ccccc1)c1ccccc1 (stereo not drawn)	Mdm2 MdmX PPI 51.3 | Mdm2-MdmX conf inactive
COc1ccccc1NS(=O)(=O)c1ccc(-c2cc(C)no2)s1	none
C(=N\Nc1nc(-c2ccccn2)nc2ccccc12)/c1ccccc1	Mdm2 MdmX PPI 79.6, CSC inhib 82.8, UPR CHOP act 527.4, Beta cell apopt 91.6 | Mdm2-MdmX conf 88.5 | Full FLuc ctr inactive
N=c1c(S(=O)(=O)c2ccc(Cl)cc2)cc2c(=O)n3ccccc3nc2n1CCc1ccccc1	T cruzi repl 58, Mdm2 MdmX PPI 63 | Mdm2-MdmX conf inactive | Full FLuc ctr inactive
CCOc1cc(C)c(C(C)C)cc1S(=O)(=O)N1CC(C)OC(C)C1 (stereo not drawn)	none
COc1ccc(N=Nc2c(C)[nH]c3ccccc23)cc1	none
COc1cc(NS(=O)(=O)c2ccc(N/C=C(\C#N)c3nc4cc(Cl)ccc4o3)cc2)nc(OC)n1	Mdm2 MdmX PPI 54.0, CSC inhib 94.7 | Mdm2-MdmX conf 43.5 | Full FLuc ctr inactive
COc1cc(/C=C(\C#N)C(=O)NCCc2ccccc2)cc(OC)c1O	none
Cc1cccc(NC(=S)/N=C(\N)Nc2nc(C)c3ccc(C)cc3n2)c1	T cruzi repl 59.8, Mdm2 MdmX PPI 58.5 | Mdm2-MdmX conf inactive | Full FLuc ctr 53.7
CCC(Sc1nc(C)cc(=O)[nH]1)C(=O)Nc1sc2c(c1C#N)CCCC2 (stereo not drawn)	none
C[C@H](CO)N1C[C@H](C)[C@H](CN(C)Cc2ccccc2)Oc2ccc(NC(=O)Nc3ccc(F)cc3)cc2C1=O	Mdm2 MdmX PPI 65 (no result: T cruzi repl) | Mdm2-MdmX conf inactive
CC(=O)C1=NN(c2ccccc2)C(c2ccc3c(c2)OCO3)N1c1ccccc1 (stereo not drawn)	none
COc1ccccc1C(=O)Nc1nc2ccccc2[nH]1	Mdm2 MdmX PPI 98, CSC inhib 95, Beta cell apopt 93 | Mdm2-MdmX conf 95 | Full FLuc ctr inactive
CN(C)CCNC(=O)c1ccc2c(=O)n(Cc3ccc(Cl)cc3)c(=S)[nH]c2c1	none
COc1cc(C(C[N+](=O)[O-])c2c(-c3ccccc3)cc3ccccn23)cc(OC)c1OC (stereo not drawn)	Mdm2 MdmX PPI 55.2 | Mdm2-MdmX conf inactive
COc1ccc(Sc2ccccc2CN(C)C)cc1OC	none (no result: CSC inhib)
NS(=O)(=O)c1ccc(NC(=O)COC(=O)c2ccc(S(=O)(=O)N3CCOCC3)cc2)cc1	none (no result: T cruzi repl, CSC inhib, Beta cell apopt)
CCOC(=O)c1ccc(Oc2cc(C)nc(SC)n2)cc1	Mdm2 MdmX PPI 56 | Mdm2-MdmX conf 58 | Full FLuc ctr 49
CC1=NN(c2ccccc2)C(=O)/C1=C/C=C/c1ccccc1	Mdm2 MdmX PPI 64.9, CSC inhib 83.6 (no result: Beta cell apopt) | Mdm2-MdmX conf 52.2 | Full FLuc ctr 49.2
COC(=O)c1cccc(NC(=O)Nc2ccc(Cl)c(Cl)c2)c1	T cruzi repl 55, Mdm2 MdmX PPI 80, CSC inhib 97, Beta cell apopt 82 | Mdm2-MdmX conf 80 | Full FLuc ctr 40
Cc1cc(OCC(=O)OCC(=O)N(C)c2c(N)n(Cc3ccccc3)c(=O)[nH]c2=O)ccc1Cl	none (no result: Beta cell apopt)
COC(=O)NCN1C(=O)C2C3C=CC(C3)C2C1=O (stereo not drawn)	none
CC1CCCCN1CC(O)COCc1ccc(Cl)cc1 (stereo not drawn)	none (no result: Beta cell apopt)
O=C(Nc1ccc(Cl)cc1)c1nc[nH]c1C(=O)NCCN(CCNC(=O)c1[nH]cnc1C(=O)Nc1ccc(Cl)cc1)CCNC(=O)c1[nH]cnc1C(=O)Nc1ccc(Cl)cc1	Mdm2 MdmX PPI 100, CSC inhib 101, Beta cell apopt 104 (no result: T cruzi repl) | Mdm2-MdmX conf 98 | Full FLuc ctr 56
COc1ccc(-c2sc3ccccc3c2-c2ccc(OCCN3CCCCC3)cc2)cc1	Mdm2 MdmX PPI 88, CSC inhib 139, Beta cell apopt 103 (no result: T cruzi repl) | Mdm2-MdmX conf inactive
CC(C)n1cnc2c(Nc3cccc(F)c3)nc(NCCO)nc21	Mdm2 MdmX PPI 62 | Mdm2-MdmX conf 58 | Full FLuc ctr 82
Cc1nc(SCC(=O)NCC2CCCO2)[nH]c(=O)c1C (stereo not drawn)	none (no result: Beta cell apopt)

Source: PubChem (several laboratories)
